The target in series [1] is T1, HDAC6 (protein deacetylase HDAC6) (Homo sapiens, UniProt Q9UBN7).
T1 sequence (Q9UBN7 whole entry): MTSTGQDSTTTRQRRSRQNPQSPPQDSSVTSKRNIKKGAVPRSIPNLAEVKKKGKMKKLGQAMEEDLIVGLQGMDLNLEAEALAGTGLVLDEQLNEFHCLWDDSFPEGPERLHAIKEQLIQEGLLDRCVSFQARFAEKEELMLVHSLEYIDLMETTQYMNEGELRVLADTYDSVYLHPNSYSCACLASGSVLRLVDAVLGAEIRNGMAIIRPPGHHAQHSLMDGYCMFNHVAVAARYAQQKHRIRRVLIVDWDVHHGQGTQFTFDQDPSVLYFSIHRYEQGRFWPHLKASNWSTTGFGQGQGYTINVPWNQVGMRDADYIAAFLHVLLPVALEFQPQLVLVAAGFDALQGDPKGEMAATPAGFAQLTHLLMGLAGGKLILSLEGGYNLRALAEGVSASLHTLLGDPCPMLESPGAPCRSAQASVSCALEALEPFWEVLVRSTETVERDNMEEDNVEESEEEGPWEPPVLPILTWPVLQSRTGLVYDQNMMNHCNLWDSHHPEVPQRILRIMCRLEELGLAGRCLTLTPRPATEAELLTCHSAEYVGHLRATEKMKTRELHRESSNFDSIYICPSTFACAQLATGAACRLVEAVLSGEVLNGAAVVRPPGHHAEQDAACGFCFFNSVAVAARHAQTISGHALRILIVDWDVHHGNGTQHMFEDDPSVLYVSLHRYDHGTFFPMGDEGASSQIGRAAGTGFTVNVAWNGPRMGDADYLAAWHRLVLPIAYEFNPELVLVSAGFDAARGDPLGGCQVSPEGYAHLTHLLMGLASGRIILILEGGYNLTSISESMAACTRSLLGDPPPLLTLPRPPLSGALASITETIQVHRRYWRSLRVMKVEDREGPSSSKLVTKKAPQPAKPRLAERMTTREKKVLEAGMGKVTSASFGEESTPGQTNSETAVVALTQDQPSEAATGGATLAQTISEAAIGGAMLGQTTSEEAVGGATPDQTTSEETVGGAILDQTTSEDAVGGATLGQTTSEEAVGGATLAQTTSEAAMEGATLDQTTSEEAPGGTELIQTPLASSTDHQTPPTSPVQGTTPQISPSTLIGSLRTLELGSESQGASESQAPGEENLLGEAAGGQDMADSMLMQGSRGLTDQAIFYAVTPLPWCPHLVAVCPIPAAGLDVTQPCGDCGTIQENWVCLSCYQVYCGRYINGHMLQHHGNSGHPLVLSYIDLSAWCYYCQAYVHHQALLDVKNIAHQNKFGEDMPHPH
The experiment in a line: Inhibition of recombinant human HDAC6 at 100 uM using ZMAL as substrate incubated for 90 mins by fluorescence based micro plate assay relative to control. The settings on record: recombinant human HDAC6, probe ZMAL. Put shortly: (§1)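 Recombinant human HDAC1 or HDAC6 incubated 90 min at 37°C with ZMAL (Z-(Ac)Lys-AMC, 10.5 μM) and inhibitor. Developed with buffer containing trypsin (1 mg/mL) and TSA (2.75 μM), 20 min at 37°C. Fluorescence read at Ex 390/Em 460 nm.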

Series [2] concerns Schistosoma mansoni. The series is described as follows: Antischistosomal activity against Schistosoma mansoni schistosomula at 10 uM incubated for 48 hrs by Alamar Blue assay. The series is classed as functional. In outline:
(§2)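 S. mansoni newly transformed schistosomula from mechanically transformed cercariae, 100 NTS/well in Medium 199 with 10% FCS, penicillin, streptomycin and rifampicin. Pre-cultured 3 h at 37°C, 5% CO2. Compounds from 20 mM DMSO stocks, final 10 or 20 μM. Alamar Blue added after 48 h exposure, then 24 h more. Resorufin read at Ex 530/Em 590 nm. Live and ethanol-killed larvae as controls; triplicate wells, two biological replicates.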

In a further series the test system is HEK293. The experiment in a line: Cytotoxicity against human HEK293 assessed as reduction in cell viability at 50 uM measured for 24 hrs by Alamar Blue assay. The following applies: hek293, 24 h. The series is classed as cell-based. In outline:
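HEK293 cells in DMEM with 10% FCS and 5 mM glutamine at 37°C, 5% CO2, seeded at 1.5×10^3 cells/well. Compounds added at 50 μM. AlamarBlue added after 24 h and incubated a further 21 h. Resorufin fluorescence read at Ex 530/Em 590 nm. Triplicates; daunorubicin positive control.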

In series [3] the test system is Schistosoma mansoni. The experiment in a line: Antischistosomal activity against Schistosoma mansoni schistosomula at 20 uM incubated for 48 hrs by Alamar Blue assay. The series is classed as functional. Put shortly: as §2
In series [4] the test system is Schistosoma mansoni. The experiment in a line: Antischistosomal activity against Schistosoma mansoni schistosomula incubated for 72 hrs by Alamar Blue assay. The series is classed as functional, organism-based. In outline:
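Same schistosomula Alamar Blue assay (100 NTS/well, supplemented Medium 199, 37°C, 5% CO2) run over a range of concentrations. Alamar Blue added after 48 h drug exposure, fluorescence (Ex 530/Em 590 nm) read 24 h later, 72 h in culture in total. EC50 taken from the concentration-response.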
On the technique in general: Alamar Blue is a resazurin reagent that responds to reducing activity.

For series [5], the target named is T2, Protein deacetylase HDAC6 (Homo sapiens, UniProt Q9UBN7).
T2 sequence (Q9UBN7 whole entry): T1 sequence (Q9UBN7 whole entry)
The series is described as follows: Inhibition of recombinant human HDAC6 using ZMAL as substrate incubated for 90 mins by fluorescence based micro plate assay.

Series [6] is described as follows: Solubility of the compound. The series is classed as physicochemical.
In series [7] the target is T3, Histone deacetylase 8 (Schistosoma mansoni, UniProt A5H660).
T3 sequence (A5H660 whole entry): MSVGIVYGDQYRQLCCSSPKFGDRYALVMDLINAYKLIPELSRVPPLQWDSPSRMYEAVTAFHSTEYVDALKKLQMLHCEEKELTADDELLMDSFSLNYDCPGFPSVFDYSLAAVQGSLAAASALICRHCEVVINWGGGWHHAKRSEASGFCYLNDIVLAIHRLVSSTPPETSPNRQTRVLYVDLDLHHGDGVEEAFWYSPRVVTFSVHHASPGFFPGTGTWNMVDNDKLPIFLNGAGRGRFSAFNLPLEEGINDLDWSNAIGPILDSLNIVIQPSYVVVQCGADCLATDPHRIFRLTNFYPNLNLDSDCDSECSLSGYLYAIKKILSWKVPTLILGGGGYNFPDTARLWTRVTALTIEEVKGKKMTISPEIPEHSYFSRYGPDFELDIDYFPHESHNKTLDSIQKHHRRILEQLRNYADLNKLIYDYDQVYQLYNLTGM
The series is described as follows: Inhibition of Schistosoma mansoni HDAC8 using Fluor de Lys as substrate incubated for 90 mins by fluorescence method. Put shortly: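 Recombinant smHDAC8 or hHDAC8 (Romier lab) run to Fluor de Lys HDAC8 kit protocol. Substrate H2N-Arg-His-Lys(Ac)-Lys(Ac)-AMC at 50 μM with increasing inhibitor concentrations, 90 min at 37°C. Stop solution holding inhibitor plus trypsin, then 20 min at 37°C to release AMC. Fluorescence read at Ex 355/Em 460 nm.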

Series [8] concerns the target T4, Histone deacetylase 8 (Homo sapiens, UniProt Q9BY41).
T4 sequence (Q9BY41 whole entry): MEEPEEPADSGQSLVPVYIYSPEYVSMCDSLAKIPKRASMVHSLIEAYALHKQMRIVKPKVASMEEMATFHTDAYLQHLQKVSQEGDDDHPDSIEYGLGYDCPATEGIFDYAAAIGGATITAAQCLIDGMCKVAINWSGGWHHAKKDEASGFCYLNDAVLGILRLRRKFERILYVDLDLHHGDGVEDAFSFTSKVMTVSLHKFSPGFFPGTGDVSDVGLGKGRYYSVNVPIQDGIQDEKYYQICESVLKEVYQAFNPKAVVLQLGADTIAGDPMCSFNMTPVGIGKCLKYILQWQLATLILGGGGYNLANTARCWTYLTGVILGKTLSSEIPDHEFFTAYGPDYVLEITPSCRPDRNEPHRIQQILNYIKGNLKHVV
The series is described as follows: Inhibition of human recombinant HDAC8 using H2N-Arg-His-Lys(Ac)-Lys(Ac)-AMC as substrate after 90 mins by fluorescence based micro plate assay.

Series [9] has as its target T5, Histone deacetylase 1 (Homo sapiens, UniProt Q13547). The experiment in a line: Inhibition of recombinant human HDAC1 using ZMAL as substrate incubated for 90 mins by fluorescence based micro plate assay.
In series [10] the target is HDAC1 (histone deacetylase 1) (Homo sapiens, UniProt Q13547). The series is described as follows: Inhibition of recombinant human HDAC1 at 10 uM using ZMAL as substrate incubated for 90 mins by fluorescence based micro plate assay relative to control. The following applies: recombinant human HDAC1, probe ZMAL. Put shortly: as §1
In series [11] the target is T1, HDAC6 (protein deacetylase HDAC6). The series is described as follows: Inhibition of recombinant human HDAC6 at 10 uM using ZMAL as substrate incubated for 90 mins by fluorescence based micro plate assay relative to control. The settings on record: recombinant human HDAC6, probe ZMAL. In outline:
as §1

For series [12] the target is unchanged. The experiment in a line: Inhibition of recombinant human HDAC6 at 1 uM using ZMAL as substrate incubated for 90 mins by fluorescence based micro plate assay relative to control. The settings on record: recombinant human HDAC6, probe ZMAL. Put shortly:
as §1

In series [13] the target is T5, Histone deacetylase 1. The experiment in a line: Inhibition of recombinant human HDAC1 at 1 uM using ZMAL as substrate incubated for 90 mins by fluorescence based micro plate assay relative to control. The settings on record: 1.5 h, 1 µM. Put shortly:
as §1

The results in this text go back to ChEMBL document CHEMBL4842354, “Synthesis, structure-activity relationships, cocrystallization and cellular characterization of novel smHDAC8 inhibitors for the treatment of schistosomiasis” (Eur J Med Chem, 2021).

pEC50, pIC50: −log10 of the molar value.

T5 sequence (Q13547 whole entry): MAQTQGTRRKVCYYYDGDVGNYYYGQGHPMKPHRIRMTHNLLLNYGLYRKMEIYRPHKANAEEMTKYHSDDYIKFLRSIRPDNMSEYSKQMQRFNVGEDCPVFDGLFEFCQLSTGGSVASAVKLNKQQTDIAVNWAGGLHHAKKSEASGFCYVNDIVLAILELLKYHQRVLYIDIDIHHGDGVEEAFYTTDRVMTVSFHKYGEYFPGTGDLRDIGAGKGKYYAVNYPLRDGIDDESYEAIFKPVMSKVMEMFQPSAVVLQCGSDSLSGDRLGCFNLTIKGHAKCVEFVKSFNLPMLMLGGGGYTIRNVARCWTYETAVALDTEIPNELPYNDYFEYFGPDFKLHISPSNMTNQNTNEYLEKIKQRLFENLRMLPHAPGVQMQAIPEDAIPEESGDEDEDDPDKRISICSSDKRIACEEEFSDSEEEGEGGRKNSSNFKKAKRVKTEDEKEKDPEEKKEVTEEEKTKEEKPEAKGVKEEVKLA
Chain of HDAC1 (histone deacetylase 1) (Q13547 whole entry): as above

For the compound `COc1ccc(Cn2ccc3ccc(C(=O)NO)cc32)cc1`, in series [1], the inhibition at 1.5 h, 100 µM turned out to be 41%. For the same compound, the Activity in the series with Schistosoma mansoni [2] is listed as 71%; in the series with HEK293 it was 96.8%; with Schistosoma mansoni [3] it was 62.3%.

Take `COc1ccc(C(=O)NO)cc1NC(=O)c1cccc2c1oc1ccccc12`: in the series on Schistosoma mansoni [4], the pEC50 is 5.46. For the same compound, the pIC50 in series [5] is 6.54; against Histone deacetylase 8 [7], 6.57; on Histone deacetylase 8 [8] it was 6.49; at Histone deacetylase 1 [9], 4.73. The Activity with Schistosoma mansoni [2] came to 2.2%; in the series on HEK293, 73%. The solubility entry in series [6] was “Insoluble”.

Regarding `COc1ccc(C(=O)NO)cc1NC(=O)c1ccc(-c2ccccc2)cc1Cl`, the inhibition at 1.5 h, 10 µM was found to be 16% in series [10] and 46% in series [11]. For the same compound, the results for the Activity in the series with Schistosoma mansoni [2], with HEK293 and in the series on Schistosoma mansoni [3] were 64%, 94.6% and 65.6%, respectively. For the same compound, the inhibition at 1.5 h, 1 µM in [12] was 15%. Besides, the results for the pIC50 against Histone deacetylase 8 [7] and at Histone deacetylase 8 [8] were 7.00 and 5.96, respectively. Further, at Histone deacetylase 1 [13], the “inhibition (INH)” value is given as “Not Active”.

In general, inhibition refers to the drop in the measured response relative to a control, in per cent. Usually pEC50 stands for −log10 of the EC50, conventionally taken in molar units. A high value points to a low EC50. Usually pIC50 stands for the IC50 on a negative log10 scale, so that one unit is a factor of ten.
